# Source: ChEMBL document CHEMBL1144067, “Cancer chemopreventive agents (antitumor-promoters) from Ajuga decumbens” (J Nat Prod, 1999)
# Experiments:
# Raji [1] = experiment: Inhibition of 12-O-tetradecanoylphorbol-13-acetate induced EBV-early antigen activation in human Raji cells at 1000 molar ratio relative to control; format: cell-based; conditions: human gammaherpesvirus 4
# In short: (§1)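 Raji cells in RPMI-1640 treated 48 h at 37 °C with n-butyric acid (4 mmol), TPA (32 pmol = 20 ng/mL) and test agent at 10, 100, 500 or 1000 mol ratio/TPA (0.32–32 nmol). EA-positive cells in smears detected by indirect immunofluorescence; induction expressed relative to TPA positive control (100%), n = 3, ±S.D.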
# Raji [2] = experiment: Inhibition of 12-O-tetradecanoylphorbol-13-acetate induced EBV-early antigen activation in human Raji cells at 10 molar ratio relative to control; format: cell-based; conditions: human gammaherpesvirus 4; in short: as §1
# Raji [3] = experiment: Inhibition of 12-O-tetradecanoylphorbol-13-acetate induced EBV-early antigen activation in human Raji cells at 100 molar ratio relative to control; format: cell-based; conditions: human gammaherpesvirus 4; in short: as §1
# [4] = Cytotoxicity against human Raji cells assessed as cell viability at 10 molar ratio after 48 hrs; format: cell-based; conditions: read-out: Activity
# In short: (§2)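 Raji cells (EBV genome-carrying, Burkitt's lymphoma-derived) grown in RPMI-1640 and incubated 48 h at 37 °C with 4 mmol n-butyric acid, 32 pmol TPA (20 ng/mL) and test agent at 10–1000 mol ratio/TPA (0.32–32 nmol). Viability given as percentage of Raji cells; n = 3, ±S.D.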
# [5] = Cytotoxicity against human Raji cells assessed as cell viability at 1000 molar ratio after 48 hrs; format: cell-based; conditions: read-out: Activity; in short: as §2
# [6] = Cytotoxicity against human Raji cells assessed as cell viability at 100 molar ratio after 48 hrs; format: cell-based; conditions: read-out: Activity; in short: as §2
# Raji [7] = experiment: Inhibition of 12-O-tetradecanoylphorbol-13-acetate induced EBV-early antigen activation in human Raji cells at 500 molar ratio relative to control; format: cell-based; conditions: human gammaherpesvirus 4; in short: as §1
# [8] = Cytotoxicity against human Raji cells assessed as cell viability at 500 molar ratio after 48 hrs; format: cell-based; conditions: read-out: Activity; in short: as §2
# Mus musculus [9] = experiment: Inhibition of DMBA-induced/TPA-promoted carcinogenesis in mouse assessed as number of skin papillomas per mouse at 85 nmol administered twice weekly after 1 week of initiation for 20 weeks; format: functional
# In short: (§3)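 Female SPF ICR mice, 6 weeks old, 15 per group, backs shaved; single topical DMBA initiation (100 μg, 390 nmol) in 0.1 mL acetone. From 1 week after, promotion with TPA 1.7 nmol twice weekly, plus 85 nmol test agent. Papilloma incidence and number per mouse monitored weekly for 20 weeks.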
# Mus musculus [10] = experiment: Inhibition of DMBA-induced/TPA-promoted carcinogenesis in mouse assessed as number of skin papillomas per mouse at 85 nmol administered twice weekly after 1 week of initiation for 10 weeks; format: functional; in short: as §3
smiles,measurement,setting,value
CC(C)(O)CC[C@@H](O)[C@@](C)(O)[C@H]1CC[C@@]2(O)C3=CC(=O)[C@@H]4C[C@@H](O)[C@@H](O)C[C@]4(C)[C@H]3CC[C@]12C,EBV-EA induction remaining (% of TPA control),Raji [1],0%
same,EBV-EA activation relative to TPA control,Raji [2],100%
same,EBV-EA induction remaining (% of TPA control),Raji [3],90.1%
same,"viability at 48 h, 10 molar ratio",[4],> 80%
same,"viability at 48 h, 1000 molar ratio",[5],70%
same,"viability at 48 h, 100 molar ratio",[6],> 80%
same,EBV-EA induction remaining (% of TPA control),Raji [7],73.7%
same,"viability at 48 h, 500 molar ratio",[8],> 80%
C=C(C)C(C[C@@H](O)[C@@](C)(O)[C@H]1CC[C@@]2(O)C3=CC(=O)[C@@H]4C[C@@H](O)[C@@H](O)C[C@]4(C)[C@H]3CC[C@]12C)C(C)O (some centres undefined) [DECUMBESTERONE],EBV-EA induction remaining (% of TPA control),Raji [1],0%
same,EBV-EA activation relative to TPA control,Raji [2],100%
same,EBV-EA induction remaining (% of TPA control),Raji [3],66%
same,"viability at 48 h, 10 molar ratio",[4],> 80%
same,"viability at 48 h, 1000 molar ratio",[5],70%
same,"viability at 48 h, 100 molar ratio",[6],> 80%
same,EBV-EA induction remaining (% of TPA control),Raji [7],24.7%
same,"viability at 48 h, 500 molar ratio",[8],> 80%
CC(C)(O)CC[C@@H](O)[C@](C)(O)[C@H]1CC[C@@]2(O)C3=CC(=O)[C@]4(O)C[C@@H](O)[C@@H](O)C[C@]4(C)[C@H]3CC[C@]12C [POLYPODINE B],"viability at 48 h, 10 molar ratio",[4],> 80%
same,"viability at 48 h, 1000 molar ratio",[5],70%
same,"viability at 48 h, 100 molar ratio",[6],> 80%
same,"viability at 48 h, 500 molar ratio",[8],> 80%
C=C(CO)C(CC)C[C@@H](O)[C@@](C)(O)[C@H]1CC[C@@]2(O)C3=CC(=O)[C@@H]4C[C@@H](O)[C@@H](O)C[C@]4(C)[C@H]3CC[C@]12C (some centres undefined),EBV-EA induction remaining (% of TPA control),Raji [1],4.6%
same,EBV-EA activation relative to TPA control,Raji [2],95.8%
same,EBV-EA induction remaining (% of TPA control),Raji [3],72.6%
same,"viability at 48 h, 10 molar ratio",[4],> 80%
same,"viability at 48 h, 1000 molar ratio",[5],70%
same,"viability at 48 h, 100 molar ratio",[6],> 80%
same,EBV-EA induction remaining (% of TPA control),Raji [7],49.1%
same,"viability at 48 h, 500 molar ratio",[8],> 80%
CCC1=C(C)C(=O)O[C@@H]([C@](C)(O)[C@H]2CC[C@@]3(O)C4=CC(=O)[C@@H]5C[C@@H](O)[C@@H](O)C[C@]5(C)[C@H]4CC[C@]23C)C1,EBV-EA induction remaining (% of TPA control),Raji [1],17.5%
same,EBV-EA activation relative to TPA control,Raji [2],100%
same,EBV-EA induction remaining (% of TPA control),Raji [3],81%
same,"viability at 48 h, 10 molar ratio",[4],> 80%
same,"viability at 48 h, 1000 molar ratio",[5],60%
same,"viability at 48 h, 100 molar ratio",[6],> 80%
same,EBV-EA induction remaining (% of TPA control),Raji [7],58.2%
same,"viability at 48 h, 500 molar ratio",[8],> 80%
O=c1cc(-c2ccc(O)cc2)oc2cc(O)cc(O)c12 [APIGENIN],EBV-EA induction remaining (% of TPA control),Raji [1],31.5%
same,EBV-EA activation relative to TPA control,Raji [2],100%
same,EBV-EA induction remaining (% of TPA control),Raji [3],83.7%
same,"viability at 48 h, 10 molar ratio",[4],> 80%
same,"viability at 48 h, 1000 molar ratio",[5],50%
same,"viability at 48 h, 100 molar ratio",[6],> 80%
same,EBV-EA induction remaining (% of TPA control),Raji [7],65.9%
same,"viability at 48 h, 500 molar ratio",[8],> 80%
C[C@@H]1C(=O)O[C@H](C)[C@H]1C[C@@H](O)[C@](C)(O)[C@H]1CC[C@@]2(O)C3=CC(=O)[C@]4(O)C[C@@H](O)[C@@H](O)C[C@]4(C)[C@H]3CC[C@]12C,EBV-EA induction remaining (% of TPA control),Raji [1],0%
same,EBV-EA activation relative to TPA control,Raji [2],100%
same,EBV-EA induction remaining (% of TPA control),Raji [3],80.2%
same,"viability at 48 h, 10 molar ratio",[4],> 80%
same,"viability at 48 h, 1000 molar ratio",[5],70%
same,"viability at 48 h, 100 molar ratio",[6],> 80%
same,EBV-EA induction remaining (% of TPA control),Raji [7],51.9%
same,"viability at 48 h, 500 molar ratio",[8],> 80%
CC1(C)C[C@H](O)C[C@@]2(C)OC(=O)C=C12 [LOLIOLIDE],EBV-EA induction remaining (% of TPA control),Raji [1],5.1%
same,EBV-EA activation relative to TPA control,Raji [2],88%
same,EBV-EA induction remaining (% of TPA control),Raji [3],59.6%
same,"viability at 48 h, 10 molar ratio",[4],> 80%
same,"viability at 48 h, 1000 molar ratio",[5],60%
same,"viability at 48 h, 100 molar ratio",[6],> 80%
same,EBV-EA induction remaining (% of TPA control),Raji [7],26.8%
same,"viability at 48 h, 500 molar ratio",[8],> 80%
C/C=C(/C)C(=O)O[C@@H]1CC[C@]2(CO2)[C@]2(COC(C)=O)[C@@H](OC(C)=O)C[C@@H](C)[C@](C)(C[C@H](O)C3=CC(=O)OC3)[C@@H]12,EBV-EA induction remaining (% of TPA control),Raji [1],0%
same,EBV-EA activation relative to TPA control,Raji [2],100%
same,EBV-EA induction remaining (% of TPA control),Raji [3],76.3%
same,"viability at 48 h, 10 molar ratio",[4],> 80%
same,"viability at 48 h, 1000 molar ratio",[5],50%
same,"viability at 48 h, 100 molar ratio",[6],> 80%
same,EBV-EA induction remaining (% of TPA control),Raji [7],55.8%
same,"viability at 48 h, 500 molar ratio",[8],> 80%
COc1cc(C(=O)O)ccc1O [VANILLIC ACID],EBV-EA induction remaining (% of TPA control),Raji [1],0%
same,EBV-EA activation relative to TPA control,Raji [2],90.2%
same,EBV-EA induction remaining (% of TPA control),Raji [3],73.9%
same,"viability at 48 h, 10 molar ratio",[4],> 80%
same,"viability at 48 h, 1000 molar ratio",[5],60%
same,"viability at 48 h, 100 molar ratio",[6],> 80%
same,EBV-EA induction remaining (% of TPA control),Raji [7],46.2%
same,"viability at 48 h, 500 molar ratio",[8],> 80%
C/C=C(/C)C(=O)O[C@@H]1CC[C@]2(CO2)[C@]2(COC(C)=O)[C@@H](OC(C)=O)C[C@@H](C)[C@](C)(C[C@H](OC(C)=O)C3=CC(=O)OC3)[C@@H]12,EBV-EA induction remaining (% of TPA control),Raji [1],0%
same,EBV-EA activation relative to TPA control,Raji [2],100%
same,EBV-EA induction remaining (% of TPA control),Raji [3],73.5%
same,"viability at 48 h, 10 molar ratio",[4],> 80%
same,"viability at 48 h, 1000 molar ratio",[5],60%
same,"viability at 48 h, 100 molar ratio",[6],> 80%
same,EBV-EA induction remaining (% of TPA control),Raji [7],42.6%
same,"viability at 48 h, 500 molar ratio",[8],> 80%
CC(=O)OC[C@@]12[C@@H](OC(C)=O)C[C@@H](C)[C@](C)(C[C@H](OC(C)=O)C3=CC(=O)OC3)[C@H]1[C@H](OC(C)=O)CC[C@]21CO1 [AJUGAPANTIN A],EBV-EA induction remaining (% of TPA control),Raji [1],10.6%
same,EBV-EA activation relative to TPA control,Raji [2],100%
same,EBV-EA induction remaining (% of TPA control),Raji [3],79.2%
same,"viability at 48 h, 10 molar ratio",[4],> 80%
same,"viability at 48 h, 1000 molar ratio",[5],70%
same,"viability at 48 h, 100 molar ratio",[6],> 80%
same,EBV-EA induction remaining (% of TPA control),Raji [7],54.7%
same,"viability at 48 h, 500 molar ratio",[8],> 80%
CC(C)(O)CC[C@@H](O)[C@@](C)(O)[C@H]1CC[C@@]2(O)C3=CC(=O)[C@]4(O)C[C@@H](O)[C@@H](O)C[C@]4(C)[C@H]3CC[C@]12C,EBV-EA induction remaining (% of TPA control),Raji [1],0%
same,EBV-EA activation relative to TPA control,Raji [2],100%
same,EBV-EA induction remaining (% of TPA control),Raji [3],65.9%
same,EBV-EA induction remaining (% of TPA control),Raji [7],23.4%
C[C@@H]1C(=O)O[C@H](C)[C@H]1CC(=O)[C@](C)(O)[C@H]1CC[C@@]2(O)C3=CC(=O)[C@@H]4C[C@@H](O)[C@@H](O)C[C@]4(C)[C@H]3CC[C@]12C,EBV-EA induction remaining (% of TPA control),Raji [1],20.9%
same,EBV-EA activation relative to TPA control,Raji [2],100%
same,EBV-EA induction remaining (% of TPA control),Raji [3],84.5%
same,"viability at 48 h, 10 molar ratio",[4],> 80%
same,"viability at 48 h, 1000 molar ratio",[5],60%
same,"viability at 48 h, 100 molar ratio",[6],> 80%
same,EBV-EA induction remaining (% of TPA control),Raji [7],61.9%
same,"viability at 48 h, 500 molar ratio",[8],> 80%
CC1(C)[C@@H](O)CC[C@]2(C)[C@H]3C(=O)C=C4[C@@H]5C[C@@](C)(C(=O)O)CC[C@]5(C)CC[C@@]4(C)[C@]3(C)CC[C@@H]12 [ENOXOLONE],Activity,Mus musculus [9],9
same,Activity,Mus musculus [10],4
C/C=C(/C)C(=O)O[C@@H](C[C@@]1(C)[C@H](C)C[C@H](OC(C)=O)[C@]2(COC(C)=O)[C@@H]1[C@H](OC(=O)/C(C)=C\C)CC[C@]21CO1)C1=CC(=O)OC1,EBV-EA induction remaining (% of TPA control),Raji [1],18.4%
same,EBV-EA activation relative to TPA control,Raji [2],100%
same,EBV-EA induction remaining (% of TPA control),Raji [3],71.5%
same,"viability at 48 h, 10 molar ratio",[4],> 80%
same,"viability at 48 h, 1000 molar ratio",[5],70%
same,"viability at 48 h, 100 molar ratio",[6],> 80%
same,EBV-EA induction remaining (% of TPA control),Raji [7],47.2%
same,"viability at 48 h, 500 molar ratio",[8],> 80%
